# Measurements from ChEMBL document CHEMBL4715825, “Synthesis and biological evaluations of marine oxohexadecenoic acids: PPARα/γ dual agonism and anti-diabetic target gene effects” (Eur J Med Chem, 2018).
# Calls of active or inactive are those of the source. The rule behind the calls is not given here.
# What was measured:
# [1] = Cytotoxicity against African green monkey COS-1 cells assessed as cell viability at EC50 concentration for PPAR activation assay by XTT assay; format: cell-based; conditions: chlorocebus aethiops, read-out: Activity
# In short: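 Run on COS-1 cells treated in parallel with the Gal4-LBD PPAR reporter assays. Metabolic NAD(P)H flux was measured by kit XTT assay per the maker's protocol. Absorbance was read at 450/690 nm.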
# [2] = molecular target: T1, Peroxisome proliferator-activated receptor alpha (Homo sapiens, UniProt Q07869); assay: Agonist activity at recombinant human PPARalpha LBD (168 to 468 residues) expressed in African green monkey COS-1 cells incubated for 18 hrs by luciferase reporter gene assay; format: cell-based
# T1 sequence (Q07869 whole entry): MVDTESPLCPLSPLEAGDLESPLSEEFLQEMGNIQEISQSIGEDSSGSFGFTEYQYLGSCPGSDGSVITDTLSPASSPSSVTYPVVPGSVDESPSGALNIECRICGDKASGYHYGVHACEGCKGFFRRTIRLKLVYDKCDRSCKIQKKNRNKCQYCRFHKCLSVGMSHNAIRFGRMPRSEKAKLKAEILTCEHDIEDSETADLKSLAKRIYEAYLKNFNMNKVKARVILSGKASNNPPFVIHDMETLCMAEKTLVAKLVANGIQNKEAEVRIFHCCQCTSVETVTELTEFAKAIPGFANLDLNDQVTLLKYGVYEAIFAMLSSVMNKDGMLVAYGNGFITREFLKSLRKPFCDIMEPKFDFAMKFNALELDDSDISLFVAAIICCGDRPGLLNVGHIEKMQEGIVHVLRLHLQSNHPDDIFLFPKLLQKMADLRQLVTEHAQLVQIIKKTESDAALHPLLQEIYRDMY
# In short: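 Transient Gal4 one-hybrid assay in COS-1 cells (7×10^4 per well), transfected 24 h after seeding. Plasmids were Gal4-DBD fused to the human nuclear receptor LBD, a 5×UAS-SV40 luciferase reporter and pRL-CMV Renilla control. Ligand in DMSO (final 0.1%) was added 5 h post-transfection. Dual-luciferase activity was read after 18 h, expressed as RLU, from three biological replicates in quadruplicate.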
# [3] = Cytotoxicity against African green monkey COS-1 cells assessed as cell viability at EC50 concentration for PPAR activation assay by LDH assay; format: cell-based; conditions: chlorocebus aethiops, read-out: Activity
# In short: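 Assayed in the same COS-1 cultures as the Gal4-LBD PPAR reporter assays. Lactate dehydrogenase released into the medium was measured with a commercial kit per the maker's protocol. Absorbance was read at 492/750 nm.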
# [4] = molecular target: T2, Peroxisome proliferator-activated receptor gamma (Homo sapiens) (UniProt P37231); assay: Agonist activity at human PPARgamma in 8 day differentiated human SGBS cells assessed as decrease in CXCL5 gene expression at 2 uM incubated for 24 hrs by SYBR-green based qPCR analysis
# T2 sequence (whole entry): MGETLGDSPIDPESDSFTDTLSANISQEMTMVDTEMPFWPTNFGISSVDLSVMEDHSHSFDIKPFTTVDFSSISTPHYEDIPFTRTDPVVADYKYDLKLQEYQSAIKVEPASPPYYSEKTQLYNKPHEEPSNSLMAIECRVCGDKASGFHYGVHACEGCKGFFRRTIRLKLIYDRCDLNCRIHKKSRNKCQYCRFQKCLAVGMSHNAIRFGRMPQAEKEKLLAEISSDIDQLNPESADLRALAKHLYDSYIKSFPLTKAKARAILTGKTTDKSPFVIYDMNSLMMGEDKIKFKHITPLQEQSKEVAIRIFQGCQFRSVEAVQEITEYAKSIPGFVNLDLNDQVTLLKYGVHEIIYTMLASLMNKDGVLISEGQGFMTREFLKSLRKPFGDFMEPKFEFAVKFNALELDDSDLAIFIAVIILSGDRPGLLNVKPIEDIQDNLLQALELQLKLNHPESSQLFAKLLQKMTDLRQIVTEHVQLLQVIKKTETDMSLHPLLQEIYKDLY
# [5] = molecular target: T2, Peroxisome proliferator-activated receptor gamma (Homo sapiens); assay: Agonist activity at human PPARgamma in 8 day differentiated human SGBS cells assessed as decrease in […] gene expression at 2 uM incubated for 24 hrs by SYBR-green based qPCR analysis
# [6] = molecular target: T2, Peroxisome proliferator-activated receptor gamma (Homo sapiens); assay: Agonist activity at human PPARgamma in 8 day differentiated human SGBS cells assessed as decrease in IL-1 beta gene expression at 2 uM incubated for 24 hrs by SYBR-green based qPCR analysis
# [7] = molecular target: T2, Peroxisome proliferator-activated receptor gamma (Homo sapiens); assay: Agonist activity at human PPARgamma in 8 day differentiated human SGBS cells assessed as decrease in TNF gene expression at 2 uM incubated for 24 hrs by SYBR-green based qPCR analysis
# [8] = molecular target: T2, Peroxisome proliferator-activated receptor gamma (Homo sapiens); assay: Agonist activity at human PPARgamma in 8 day differentiated human SGBS cells assessed as decrease in CXCL1 gene expression at 2 uM incubated for 24 hrs by SYBR-green based qPCR analysis
Compound,viability [1] [%],EC50 [2] [µM],viability [3] [%],Activity [4],Activity [5],Activity [6],Activity [7],Activity [8]
CCCCCCCCCCCCCCCC(=O)O [PALMITIC ACID],> 90,35,> 95,,,,,
Cc1cccc(Nc2cc(Cl)nc(SCC(=O)O)n2)c1C [PIRINIXIC ACID],> 95,,> 95,,,,,
CN(CCOc1ccc(CC2SC(=O)NC2=O)cc1)c1ccccn1 (configuration not stated) [ROSIGLITAZONE],> 95,,> 95,inactive,inactive,inactive,inactive,inactive
